Experimental data from different studies.
Protocols differ between the studies behind these lines.
Target: Megakaryocyte-associated tyrosine-protein kinase (MATK, Homo sapiens, UniProt P42679)
Sequence (P42679 1-507, as in one of the studies): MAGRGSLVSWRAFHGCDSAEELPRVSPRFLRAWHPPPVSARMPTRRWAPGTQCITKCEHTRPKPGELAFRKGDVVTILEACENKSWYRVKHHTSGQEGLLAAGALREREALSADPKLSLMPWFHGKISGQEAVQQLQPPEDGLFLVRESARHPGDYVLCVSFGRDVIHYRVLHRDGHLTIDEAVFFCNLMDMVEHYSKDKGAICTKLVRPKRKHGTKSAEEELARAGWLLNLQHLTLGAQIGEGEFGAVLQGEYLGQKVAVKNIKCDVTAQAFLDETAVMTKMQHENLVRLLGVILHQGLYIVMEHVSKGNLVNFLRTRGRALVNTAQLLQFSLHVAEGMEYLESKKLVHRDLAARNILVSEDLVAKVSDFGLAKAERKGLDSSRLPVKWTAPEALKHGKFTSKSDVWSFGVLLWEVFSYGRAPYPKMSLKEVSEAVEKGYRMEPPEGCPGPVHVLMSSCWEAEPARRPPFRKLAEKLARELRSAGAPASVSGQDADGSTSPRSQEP

Compound	effect on	action	technique	concentration	quantity	value
Cc1nn(C)cc1-c1nc2c(N3CCN(Cc4ccc(Cl)cc4)CC3)c(Cl)cnc2[nH]1	binding	–	competition with immobilised ligand	1 µM	remaining binding	82%
Cn1cc(-c2cc(F)cc(N3CCn4c(cc5c4CCCC5)C3=O)c2CO)cc(Nc2ccc(N3CCN(C4COC4)CC3)cn2)c1=O	enzyme activity	inhibitor	–	0.1 µM	inhibition	9%
Cn1cncc1[C@](O)(COc1ccc(C#N)cc1-c1ccc(OC(F)(F)F)cc1)c1ccc(C#N)cc1	cell-free assay	–	competition with immobilised ligand	1 µM	remaining binding	98%
COc1cc(Nc2ncc(F)c(Nc3ccc4c(n3)NC(=O)C(C)(C)O4)n2)cc(OC)c1OC	binding	–	competition with immobilised ligand	10 µM	inhibition	70%
Cn1cc(-c2cccc(N3CCc4c(sc5c4CC(C)(C)C5)C3=O)c2CO)cc(Nc2ccncn2)c1=O	enzyme activity	inhibitor	–	1 µM	inhibition	4%
CC(C)(C)c1cc(C=C(C#N)C#N)cc(Br)c1O	enzyme activity	inhibitor	–	0.5 µM	remaining activity	102%
COc1ncccc1-c1cnn2ccc(N3CCN(C(=O)OC(C)C)CC3)nc12	binding	–	competition with immobilised ligand	1 µM	remaining binding	46%
O=c1[nH]c2ccccc2n1C1CCN(Cc2ccc(-c3[nH]c4cc5ncnc5cc4nc3-c3ccccc3)cc2)CC1	cell-free assay	–	–	0.5 µM	remaining signal	102%
Nc1ncc(-c2nc(N3CCOCC3)nc(N3CCOCC3)n2)c(C(F)F)n1	binding	–	competition with immobilised ligand	10 µM	remaining binding	100%
